Compounds with a hit are over-represented: about 2% of the library has one in this group of screens.
XiGFP reactiv = activators of X-chromosome reactivation in mouse fibroblasts; XiGFP mouse fibroblasts, % GFP-positive cells imaging, 3 d; cells co-treated with 5-aza-dC sensitizer; scaled so ellipticine positive control = 100%; activation, % at 7.58 µM; 360,000 compounds, 0.055% hits;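 active = mean normalized replicate activation at least 10% and every replicate at or above 10%; inconclusive = only one of the two criteria met; inactive = mean below 10% and not all replicates reach 10%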;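 also: 0% = median of on-plate neutral control wells and 100% = ellipticine 6 µM median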
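material = 68-5-11 XiGFP fibroblast line | medium = DMEM plus 5-aza-dC sensitizer | schedule = 3 days compound exposure | benchmarks = positive control ellipticine, 6 µM final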
LGR2 antag = inhibitors of bursicon-induced Drosophila LGR2 receptor cAMP signaling; HEK293 LGR2, CRE-luciferase, bursicon-stimulated, 4 h; inhibition, % at 9.99 µM; 380,000 compounds, 0.35% hits;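 active = drop in luminescence signal, shown as inhibition above about 50% in the replicate tests, limit read from the data, passing the limit was not always enough; inconclusive = probably only some replicates passing the limit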;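 also: agonist challenge used bursicon conditioned medium at about half maximal strength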
TROY signal inh = TROY signaling inhibition | inhibition, % at 10 µM | Q293 LMP1-TROYcd NF-kB luciferase reporter, 4 h | 360,000 compounds, 0.98% hits;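 active = compounds whose plate-normalised and pattern-corrected inhibition of the luciferase reporter signal at the single screening dose is 50% or more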
TWEAK-Fn14 inh = TWEAK-Fn14 signaling inhibition. TWEAK-stimulated Fn14 reporter cells, luciferase luminescence, 8 h. inhibition, % at 10 µM. 360,000 compounds, 2% hits. AID 1159606; in the data active = inhibition above about 50%
CaV13 ICDI inh = Disruptors of the CACNA1D IQ motif to Ca2+-dependent inactivation inhibitor domain association, primary screening, Förster resonance energy transfer in intact living …; HEK cells, CFP/YFP FRET ICDI-IQ, plate reader, 10 min; percent FRET-ratio fall versus neutral wells; inhibition, % at 12.3 µM; 340,000 compounds, 0.098% hits;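 active = mean replicate inhibition of at least 30% and at least 1% of replicates passing that level; inconclusive = only one of the two criteria is met; inactive = neither criterion is met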;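 also: 0% = median of the neutral control wells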
Starred values were filed as active, the others as inactive.

`S=C(NCc1ccccn1)Nc1ccc(Cl)cc1` gave TWEAK-Fn14 inh 72.4*.
CC(C)n1c(SCC(=O)Nc2nc3ccccc3s2)nc2c1c(=O)n(C)c(=O)n2C was read as LGR2 antag 17.9, TROY signal inh 34.6 and TWEAK-Fn14 inh -18.9.
N#CC1=C(N)NC(SCc2ccc(Br)cc2)=C(C#N)C12CCCCC2 was read as TROY signal inh 54.0*, TWEAK-Fn14 inh 1.9 and CaV13 ICDI inh -4.8.
C[C@H]1CN([C@@H](C)CO)C(=O)c2cc(NC(=O)Cc3cn(C)c4ccccc34)ccc2O[C@H]1CN(C)C(=O)NC1CCCCC1 was read as XiGFP reactiv -0.8 and LGR2 antag -4.4.
For CCc1ccc(/C=C2\SC(=S)N(CCC(=O)Nc3cc(C)on3)C2=O)cc1 the results were XiGFP reactiv 0.3, LGR2 antag 1.5, TROY signal inh 52.9*, TWEAK-Fn14 inh 69.9* and CaV13 ICDI inh -18.6.
Cc1cccc(OCC(=O)Nc2ccc3c(c2)nc(CN2CCCCC2)n3C)c1 was read as XiGFP reactiv 0.1, LGR2 antag 0.4, TROY signal inh 57.5*, TWEAK-Fn14 inh 81.0* and CaV13 ICDI inh -4.8.
CS(=O)(=O)N(CC(=O)N1CCN(c2cccc(Cl)c2)CC1)C1CCCCC1 was read as TROY signal inh 17.7 and TWEAK-Fn14 inh 66.8*.
`Cn1cnc(S(=O)(=O)N2C[C@H](O)COC[C@H]3O[C@@H](CC(=O)NC4Cc5ccccc5C4)CC[C@@H]32)c1` gave XiGFP reactiv 0.1 and LGR2 antag -23.6.
For O=C(c1ccccc1)N1CCN(c2ccc(NCc3ccc4c(c3)OCO4)cc2)CC1 the results were XiGFP reactiv -0.2, LGR2 antag 10.0, TROY signal inh 16.4, TWEAK-Fn14 inh 0.8 and CaV13 ICDI inh 56.2*.
Screening Cc1ccc2c(c1)-c1cc(C)ccc1C2=O returned XiGFP reactiv 0.1, LGR2 antag -3.0, TROY signal inh -24.0, TWEAK-Fn14 inh 63.5* and CaV13 ICDI inh -5.9.
For Nc1cc(Nc2ccccc2)ccn1 the results were XiGFP reactiv -0.1, LGR2 antag -7.3, TROY signal inh 0.8, TWEAK-Fn14 inh 10.5 and CaV13 ICDI inh -1.4.
CCCc1nc2sc3c(c2c(=O)n1NC(=O)c1ccco1)CC(C)(C)OC3 was read as XiGFP reactiv 0.2, TROY signal inh -36.7, TWEAK-Fn14 inh -7.3 and CaV13 ICDI inh -4.4.
Screening CCCN1C[C@@H](C)[C@@H](OC)CN(C)C(=O)c2ccc(NC(=O)Nc3c(C)noc3C)cc2OC[C@@H]1C returned XiGFP reactiv 0.0 and LGR2 antag -9.3.
For Cn1cnc(C(=O)NCc2ccc(CNC(=O)OC(C)(C)C)cc2)c1C(=O)NCc1ccc(CNC(=O)OC(C)(C)C)cc1 the results were XiGFP reactiv 0.0, LGR2 antag 1.2, TROY signal inh 20.8, TWEAK-Fn14 inh 58.3* and CaV13 ICDI inh -4.5.
`COc1ccc(S(=O)(=O)Nc2ccc3c(c2)CC(=O)N([C@H](C)CO)C[C@H](C)[C@@H](CN(C)Cc2ccc(C(=O)O)cc2)O3)cc1` gave XiGFP reactiv 0.0 and LGR2 antag 3.4.
For CCOC(=O)c1ccc2ncc(C(=O)OCC)c(Nc3ccc(N4CCOCC4)cc3)c2c1 the results were XiGFP reactiv 0.0, LGR2 antag 55.5*, TROY signal inh 10.5, TWEAK-Fn14 inh 53.0* and CaV13 ICDI inh -18.2.
Cc1ccc(NC(=O)COc2ccccc2C(N)=O)cc1S(=O)(=O)N1CCCCCC1 was read as XiGFP reactiv 0.0, LGR2 antag 19.8, TROY signal inh 43.8, TWEAK-Fn14 inh 58.1* and CaV13 ICDI inh -2.4.
O=C(O)/C=C/c1ccc([N+](=O)[O-])o1 was read as XiGFP reactiv 0.0, LGR2 antag 4.6, TROY signal inh 0.8, TWEAK-Fn14 inh 2.8 and CaV13 ICDI inh -4.9.
Screening O=C(CC1CC1)N1CC2(C1)[C@H](c1ccccc1)[C@@H](CO)N2Cc1cccc(F)c1 returned XiGFP reactiv -0.1 and LGR2 antag 14.0.
C[C@@H]1CN([C@H](C)CO)C(=O)c2cc(C#CC(C)(C)O)cnc2O[C@@H]1CN(C)C(=O)C1CCOCC1 was read as XiGFP reactiv 0.3 and LGR2 antag 2.9.
